From ChEMBL document CHEMBL3286382, “Synthesis and biological evaluation of imidazo[1,2-a]pyrimidines and imidazo[1,2-a]pyridines as new inhibitors of the Wnt/β-catenin signaling” (Eur J Med Chem, 2014)
Active and inactive are the calls of the source. The rule behind the calls is not given here.

Experiments:
Danio rerio [1] = species: Danio rerio; assay: Toxicity in zebrafish larvae assessed as mortality at 25 uM treated for 7 days; assay type: organism-based; details: in vivo, 168 h
Outline: (§1)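 Wild-type zebrafish larvae raised under standard conditions were exposed to compounds dissolved in E3 medium. The medium containing compound was renewed every day for 7 days. The read-out was survival rate (mortality) at the end of exposure.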

A549 = assay: Antiproliferative activity against human A549 cells after 72 hrs by MTT assay; assay type: functional; details: A549, 72 h
Outline: (§2)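 Cells grown in DMEM with 10% FBS, penicillin G, streptomycin and L-glutamine, seeded 7 x 10^3 per well, left 24 h, then exposed to scalar concentrations in complete medium for 72 h at 37 °C, 5% CO2. Viability read by MTT; IC50 taken as the concentration giving 50% inhibition of proliferation.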

HT-29 [2] = assay: Antiproliferative activity against human HT-29 cells after 72 hrs by MTT assay; assay type: functional; details: HT-29, 72 h; outline: as §2
HT-29 [3] = assay: Cell cycle arrest in human HT-29 cells assessed as reduction of cells in S phase at 25 uM after 24 hrs by flow cytometry; assay type: functional, cell-based
Outline: (§3)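 Exponentially growing HT-29 cells (1.5 × 10^5) were treated with the compounds for 24 h, then collected and fixed in ice-cold 70% ethanol. Fixed cells were treated with lysis buffer holding RNase A and 0.1% Triton X-100, stained with PI and analysed for DNA content by flow cytometry.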

HepG2 = assay: Antiproliferative activity against human HepG2 cells after 72 hrs by MTT assay; assay type: functional; details: HepG2, 72 h; outline: as §2
HT-29 [4] = assay: Inhibition of Wnt/beta-catenin signaling in human HT29 cells assessed as […] in axin2 mRNA expression at 25 uM after 24 hrs by quantitative real-time PCR assay; assay type: cell-based
Outline: (§4)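 Total RNA was extracted with TRIzol from HT-29 cells treated for 24 h. Transcripts were measured by real-time RT-PCR with GUS as the reference gene, and expression was expressed relative to untreated cells.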

HT-29 [5] = assay: Inhibition of Wnt signaling in human HT29 cells assessed as inhibition of beta-catenin-mediated Tcf/Lef transcriptional activity after 24 hrs by dual luciferase reporter gene assay relative to control; assay type: cell-based; details: HT-29, 24 h
HT-29 [6] = assay: Inhibition of Wnt/beta-catenin signaling in human HT29 cells assessed as increase in p21 protein expression at 25 uM after 24 hrs by Western blot analysis; assay type: cell-based
Outline: (§5)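 After 24 h exposure, HT-29 cells were washed in cold PBS, lysed on ice for 30 min and cleared at 15 000 g, 4 °C. 10 µg protein was run on 12% SDS-PAGE and transferred to PVDF. Blots were probed with specific primary antibodies, then peroxidase-labelled secondaries, and developed by ECL. β-actin re-probing served as the loading control.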

HT-29 [7] = assay: Inhibition of Wnt/beta-catenin signaling in human HT29 cells assessed as decrease in TCF4 mRNA expression at 25 uM after 24 hrs by quantitative real-time PCR assay; assay type: cell-based; outline: as §4
Danio rerio [8] = species: Danio rerio; assay: Inhibition of Wnt/beta-catenin signaling in zebrafish larvae assessed as inhibition of Tcf/Lef transcriptional activity measured as thinner intestine at 10 uM after 72 hrs by GFP reporter assay; assay type: functional, organism-based
Outline: (§6)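 TCF/LEF-GFP reporter zebrafish were exposed from 24 hours post-fertilization for 72 h, with compounds dissolved in E3 medium that was renewed daily. GFP in the head and intestine was imaged by fluorescence stereomicroscope at 8X, alongside bright-field images.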

LoVo = assay: Antiproliferative activity against human LoVo cells after 72 hrs by MTT assay; assay type: functional; outline: as §2
HT-29 [9] = assay: Inhibition of Wnt signaling in human HT29 cells assessed as beta-catenin dephosphorylation at S33/37/T41 residues at 25 uM after 24 hrs by Western blot analysis; assay type: cell-based; outline: as §5
HT-29 [10] = assay: Inhibition of Wnt/beta-catenin signaling in human HT29 cells assessed as effect on c-myc mRNA expression at 25 uM after 24 hrs by quantitative real-time PCR assay; assay type: cell-based; outline: as §4
Danio rerio [11] = species: Danio rerio; assay: Inhibition of Wnt/beta-catenin signaling in zebrafish larvae assessed as inhibition of Tcf/Lef transcriptional activity measured as dysmorphic craniofacial features at 10 uM after 72 hrs by GFP reporter assay; assay type: functional, organism-based; outline: as §6
HT-29 [12] = assay: Inhibition of Wnt signaling in human HT29 cells assessed as inhibition of beta-catenin-mediated Tcf/Lef transcriptional activity at 25 uM after 24 hrs by dual luciferase reporter gene assay relative to control; assay type: cell-based
Outline: (§7)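 HT-29 cells (1.4 x 10^4) were co-transfected with 1 µg BAT-LUX, which carries 7 TCF sites and the siamois promoter driving firefly luciferase, plus 1 µg Renilla vector. Cells were then treated at 37 °C for 24 h, with or without the GSK-3β inhibitor LiCl. Dual-Glo readout; values are the mean firefly/Renilla ratio.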

[13] = Antiproliferative activity against human fibroblasts after 72 hrs by MTT assay; assay type: cell-based, Fibroblast
HT-29 [14] = assay: Cell cycle arrest in human HT-29 cells assessed as accumulation of cells at G1 phase at 25 uM after 24 hrs by flow cytometry; assay type: functional, cell-based; outline: as §3
HT-29 [15] = assay: Inhibition of Wnt/beta-catenin signaling in human HT29 cells assessed as decrease in TCF1 protein level at 25 uM after 24 hrs by Western blot analysis; assay type: cell-based; outline: as §5
HT-29 [16] = assay: Inhibition of Wnt signaling in human HT29 cells assessed as inhibition of beta-catenin-mediated Tcf/Lef transcriptional activity at 25 uM after 24 hrs by dual luciferase reporter gene assay relative to control in presence of GSK-3beta inhibitor LiCl; assay type: cell-based; outline: as §7
HT-29 [17] = assay: Inhibition of Wnt/beta-catenin signaling in human HT29 cells assessed as GSK3-beta dephosphorylation at Ser21/Ser9 residues at 25 uM after 24 hrs by Western blot analysis; assay type: cell-based; outline: as §5
HT-29 [18] = assay: Cell cycle arrest in human HT-29 cells assessed as reduction of cells in G2/M phase at 25 uM after 24 hrs by flow cytometry; assay type: functional, cell-based; outline: as §3
Danio rerio [19] = assay: Inhibition of Wnt/beta-catenin signaling in zebrafish larvae assessed as inhibition of Tcf/Lef transcriptional activity measured as pericardial edema at 10 uM after 72 hrs by GFP reporter assay; assay type: functional, organism-based; outline: as §6
HT-29 [20] = assay: Inhibition of Wnt/beta-catenin signaling in human HT29 cells assessed as increase in phosphorylated c-myc level at 25 uM after 24 hrs by Western blot analysis; assay type: cell-based; outline: as §5
HT-29 [21] = assay: Inhibition of Wnt/beta-catenin signaling in human HT29 cells assessed as downregulation of cyclin D1 protein expression at 25 uM after 24 hrs by Western blot analysis; assay type: cell-based; outline: as §5
HT-29 [22] = assay: Inhibition of Wnt/beta-catenin signaling in human HT29 cells assessed as downregulation of cyclin B1 protein expression at 25 uM after 24 hrs by Western blot analysis; assay type: cell-based; outline: as §5
Danio rerio [23] = species: Danio rerio; assay: Toxicity in zebrafish larvae assessed as mortality at 5 to 25 uM treated for 7 days; assay type: organism-based; details: in vivo, 168 h; outline: as §1
Danio rerio [24] = species: Danio rerio; assay: Inhibition of Wnt/beta-catenin signaling in zebrafish larvae assessed as inhibition of Tcf/Lef transcriptional activity measured as thinner intestine at 1 uM after 72 hrs by GFP reporter assay; assay type: functional, organism-based; outline: as §6
Danio rerio [25] = species: Danio rerio; assay: Toxicity in zebrafish larvae assessed as mortality at 1 uM treated for 7 days; assay type: organism-based; details: in vivo, 168 h; outline: as §1

In the case of Cc1ccn2cc(-c3ccc(N(Cc4ccccc4)Cc4ccccc4)cc3)nc2c1, the Activity (Danio rerio [1]) is reported as “Toxic”, the GI50 (A549) is reported as 17.2 µM and the GI50 (HT-29 [2]) is reported as 6.9 µM. The Activity (HT-29 [3]) was “Active”, the GI50 (HepG2) was 18.4 µM and the inhibition (HT-29 [4]) was “Active”. The IC50 (HT-29 [5]) was 24.1 µM, the inhibition (HT-29 [6]) was “Active” and the inhibition (HT-29 [7]) was “Active”. The inhibition (Danio rerio [8]) was “Active”, the GI50 (LoVo) was 5.7 µM and the inhibition (HT-29 [9]) was “Active”. The inhibition (HT-29 [10]) was “inactive”, the inhibition (Danio rerio [11]) was “Active” and the inhibition (HT-29 [12]) was “Active”. For the same molecule, the GI50 at 72 h [13] was 52.3 µM, the Activity (HT-29 [14]) was “Active” and the inhibition (HT-29 [15]) was “Active”. The inhibition (HT-29 [16]) was “Active”, the inhibition (HT-29 [17]) was “inactive” and the Activity (HT-29 [18]) was “Active”. The inhibition (Danio rerio [19]) was “Active”, the inhibition (HT-29 [20]) was “Active” and the inhibition (HT-29 [21]) was “Active”. The inhibition (HT-29 [22]) was “Active”.

In the case of CC(=O)Nc1cc(=O)n(Cc2ccccc2)c(SCc2ccccc2)n1, the Activity (Danio rerio [23]) is reported as “Toxic”, the GI50 (A549) is reported as 50.4 µM and the GI50 (HT-29 [2]) is reported as 79.3 µM. The GI50 (HepG2) was 71.7 µM, the IC50 (HT-29 [5]) was 35.6 µM and the inhibition (Danio rerio [24]) was “Active”. The GI50 (LoVo) was 56.3 µM and the Activity (Danio rerio [25]) was “Non-toxic”.
